According to ChEMBL document CHEMBL2016521, “Preparation, gram-negative antibacterial activity, and hydrolytic stability of novel siderophore-conjugated monocarbam diols” (ACS Med Chem Lett, 2011):
In brackets after ≈: the same amount, converted by molar mass.

Assays:
[1] = Chemical stability of the compound in phosphate buffer at pH 6 at 1 uM after 24 hrs by HPLC analysis; type: physicochemical; conditions: pH 6, 24 h
In short: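 Hydrolytic stability of the β-lactam ring was measured in aqueous buffer at pH 6.0 and 37 °C.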

[2] = system: Pseudomonas aeruginosa; test: Antibacterial activity against Pseudomonas aeruginosa isolate 1091-05; type: functional
[3] = system: Acinetobacter baumannii; test: Antibacterial activity against Acinetobacter baumannii AB-3167; type: functional
[4] = system: Klebsiella pneumoniae; test: Antibacterial activity against Klebsiella pneumoniae 1000-02; type: functional
[5] = system: Pseudomonas aeruginosa; test: Antibacterial activity against Pseudomonas aeruginosa; type: functional
[6] = Fraction unbound in mouse plasma at 1 uM by LC-MS/MS analysis; type: ADME, cell-free
[7] = system: Pseudomonas aeruginosa; test: Antibacterial activity against low inoculum imipenem-sensitive Pseudomonas aeruginosa isolate 1091-05 infected in sc dosed neutropenic-C3H/HeN mouse assessed as mouse survival administered 4 hrs post infection followed by BID dosing for two days measured on day 10; type: functional; conditions: isolate 1091-05, sc, read-out: PD50
[8] = Chemical stability of the compound in phosphate buffer at pH 8 assessed as drug degradation at 1 uM after 100 hrs by HPLC analysis; type: physicochemical; conditions: read-out: Drug degradation
In short: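 Hydrolytic β-lactam ring-opening was followed in aqueous buffer at pH 8.0 and 37 °C over a 100 h incubation. The read-out was percent degradation.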

[9] = system: Pseudomonas aeruginosa; test: Antibacterial activity against imipenem-sensitive Pseudomonas aeruginosa isolate 1091-05 infected in sc dosed neutropenic-C3H/HeN mouse assessed as mouse survival administered 4 hrs post infection followed by BID dosing for two days measured on day 10; type: functional; conditions: isolate 1091-05, sc, read-out: PD50
[10] = system: Pseudomonas aeruginosa; test: Antibacterial activity against imipenem-sensitive Pseudomonas aeruginosa isolate 1091-05 infected in ip dosed SF-1 mouse assessed as survival of animal administered 0.5 and 4 hrs post infected measured on day 4; type: functional; conditions: isolate 1091-05, ip, read-out: PD50
[11] = system: Klebsiella pneumoniae; test: Antimicrobial activity against carbapenemase-producing Klebsiella pneumoniae; type: functional
[12] = system: Pseudomonas aeruginosa; test: Antibacterial activity against Pseudomonas aeruginosa cystic fibrosis isolate; type: functional
[13] = system: Escherichia coli; test: Antimicrobial activity against CTX-M-positive extended spectrum beta-lactamase-producing Escherichia coli; type: functional
[14] = system: Stenotrophomonas maltophilia; test: Antimicrobial activity against Stenotrophomonas maltophilia; type: functional
[15] = system: Pseudomonas aeruginosa; test: Antibacterial activity against Pseudomonas aeruginosa clinical isolate; type: functional
[16] = system: Acinetobacter sp.; test: Antimicrobial activity against Acinetobacter sp.; type: functional
[17] = system: Klebsiella aerogenes; test: Antimicrobial activity against Enterobacter aerogenes; type: functional
[18] = system: Citrobacter freundii; test: Antimicrobial activity against Citrobacter freundii; type: functional
[19] = system: Klebsiella pneumoniae; test: Antimicrobial activity against Klebsiella pneumoniae clinical isolate; type: functional
[20] = system: Pseudomonas aeruginosa; test: Antibacterial activity against metallo-beta-lactamase producing Pseudomonas aeruginosa; type: functional
[21] = system: Klebsiella pneumoniae; test: Antimicrobial activity against extended spectrum beta-lactamase-producing Klebsiella pneumoniae; type: functional
[22] = system: Escherichia coli; test: Antimicrobial activity against extended spectrum beta-lactamase-producing Escherichia coli; type: functional
[23] = system: Serratia marcescens; test: Antimicrobial activity against Serratia marcescens; type: functional
[24] = system: Escherichia coli; test: Antimicrobial activity against Escherichia coli clinical isolate; type: functional

C[C@H]1[C@H](NC(=O)/C(=N\OC(C)(C)C(=O)[O-])c2csc(N)n2)C(=O)N1C(=O)[N-]S(=O)(=O)n1nc(-c2cc(=O)c(O)c[nH]2)n(C[C@@H](O)CO)c1=O.[Na+].[Na+]
Stability [1]: Stable
MIC [2]: 0.25 µg/mL
MIC [3]: 2 µg/mL
MIC [4]: 0.5 µg/mL
MIC90 [5]: 0.5 µg/mL
fraction unbound at 1 µM [6]: 0.51
ED50 [7]: 1.4 mg/kg
degraded at 100 h, 1 µM [8]: 20%

C[C@@H](O)Cn1c(-c2cc(=O)c(O)c[nH]2)nn(S(=O)(=O)[N-]C(=O)N2C[C@H](NC(=O)/C(=N\OC(C)(C)C(=O)[O-])c3csc(N)n3)C2=O)c1=O.[Na+].[Na+]
ED50 [9]: 32.7 mg/kg
MIC [2]: 0.125 µg/mL
MIC [3]: 1 µg/mL
ED50 [10]: < 1 mg/kg
MIC [4]: 0.5 µg/mL
MIC90 [5]: 1 µg/mL

CCN(CC)CCn1c(-c2cc(=O)c(O)c[nH]2)nn(S(=O)(=O)[N-]C(=O)N2C[C@H](NC(=O)/C(=N\OC(C)(C)C(=O)[O-])c3csc(N)n3)C2=O)c1=O.[Na+].[Na+]
MIC [2]: 1 µg/mL

CC(C)(O/N=C(\C(=O)N[C@H]1CN(C(=O)[N-]S(=O)(=O)n2nc(-c3cc(=O)c(O)c[nH]3)n(CC(F)(F)F)c2=O)C1=O)c1csc(N)n1)C(=O)[O-].[Na+].[Na+]
MIC [2]: 0.25 µg/mL

CC(C)(O/N=C(\C(=O)N[C@H]1CN(C(=O)[N-]S(=O)(=O)n2nc(-c3cc(=O)c(O)c[nH]3)n(C[C@@H]3CCCO3)c2=O)C1=O)c1csc(N)n1)C(=O)[O-].[Na+].[Na+]
ED50 [9]: > 100 mg/kg
MIC [2]: 0.5 µg/mL
MIC [3]: 2 µg/mL
ED50 [10]: 2.8 mg/kg
MIC [4]: 0.5 µg/mL

CC(C)(O/N=C(\C(=O)N[C@H]1CN(C(=O)[N-]S(=O)(=O)n2nc(-c3cc(=O)c(O)c[nH]3)n(C[C@@H](O)CO)c2=O)C1=O)c1csc(N)n1)C(=O)[O-].[Na+].[Na+]
MIC50 [11]: 0.5 µg/mL
MIC90 [11]: 8 µg/mL
MIC50 [12]: 0.125 µg/mL
MIC90 [12]: 0.5 µg/mL
ED50 [9]: 20.6 mg/kg
MIC50 [13]: 0.25 µg/mL
MIC90 [13]: 2 µg/mL
Stability [1]: Stable
MIC [2]: 0.125 µg/mL
MIC50 [14]: 1 µg/mL
MIC90 [14]: 2 µg/mL
MIC50 [15]: 0.125 µg/mL
MIC90 [15]: 0.5 µg/mL
MIC50 [16]: 16 µg/mL
MIC90 [16]: > 64 µg/mL
MIC [3]: 0.5 µg/mL
MIC50 [17]: 0.125 µg/mL
MIC90 [17]: 0.25 µg/mL
ED50 [10]: < 1 mg/kg
MIC50 [18]: 0.5 µg/mL
MIC90 [18]: 2 µg/mL
MIC [4]: 0.5 µg/mL
MIC50 [19]: 0.5 µg/mL
MIC90 [19]: 8 µg/mL
MIC90 [5]: 0.5 µg/mL
fraction unbound at 1 µM [6]: 0.46
ED50 [7]: 6.9 mg/kg
degraded at 100 h, 1 µM [8]: 50%
MIC50 [20]: 0.125 µg/mL
MIC90 [20]: 0.5 µg/mL
MIC50 [21]: 0.5 µg/mL
MIC90 [21]: 8 µg/mL
MIC50 [22]: 0.25 µg/mL
MIC90 [22]: 2 µg/mL
MIC50 [23]: 0.125 µg/mL
MIC90 [23]: 0.5 µg/mL
MIC50 [24]: 0.25 µg/mL
MIC90 [24]: 2 µg/mL

Cn1c(-c2cc(=O)c(O)c[nH]2)nn(S(=O)(=O)[N-]C(=O)N2C[C@H](NC(=O)/C(=N\OC(C)(C)C(=O)[O-])c3csc(N)n3)C2=O)c1=O.[Na+].[Na+]
ED50 [9]: > 150 mg/kg
MIC [2]: 0.5 µg/mL
MIC [3]: 1 µg/mL
ED50 [10]: 4 mg/kg
MIC [4]: 0.5 µg/mL
MIC90 [5]: 2 µg/mL
fraction unbound at 1 µM [6]: 0.26

CC(C)(O)Cn1c(-c2cc(=O)c(O)c[nH]2)nn(S(=O)(=O)[N-]C(=O)N2C[C@H](NC(=O)/C(=N\OC(C)(C)C(=O)[O-])c3csc(N)n3)C2=O)c1=O.[Na+].[Na+]
MIC [2]: 0.25 µg/mL

CC(C)(O/N=C(\C(=O)N[C@H]1CN(C(=O)[N-]S(=O)(=O)n2nc(-c3cc(=O)c(O)c[nH]3)n(CC(N)=O)c2=O)C1=O)c1csc(N)n1)C(=O)[O-].[Na+].[Na+]
ED50 [9]: 25 mg/kg
MIC [2]: 0.125 µg/mL
MIC [3]: 1 µg/mL
MIC [4]: 1 µg/mL
MIC90 [5]: 1 µg/mL

C[C@@H](O)[C@H]1C(=O)N2C(C(=O)O)=C(S[C@@H]3CN[C@H](C(=O)N(C)C)C3)[C@H](C)[C@H]12 [MEROPENEM]
MIC50 [11]: 0.06 µg/mL (≈ 0.156 µM)
MIC90 [11]: 32 µg/mL (≈ 83.4 µM)
MIC50 [12]: 8 µg/mL (≈ 20.9 µM)
MIC90 [12]: > 64 µg/mL
ED50 [9]: 1.04 mg/kg
MIC50 [13]: 0.06 µg/mL (≈ 0.156 µM)
MIC90 [13]: 0.06 µg/mL (≈ 0.156 µM)
MIC [2]: 0.5 µg/mL (≈ 1.3 µM)
MIC50 [14]: > 64 µg/mL
MIC90 [14]: > 64 µg/mL
MIC50 [15]: 8 µg/mL (≈ 20.9 µM)
MIC90 [15]: > 64 µg/mL
MIC50 [16]: 1 µg/mL (≈ 2.61 µM)
MIC90 [16]: 32 µg/mL (≈ 83.4 µM)
MIC [3]: 0.25 µg/mL (≈ 0.652 µM)
MIC50 [17]: 0.06 µg/mL (≈ 0.156 µM)
MIC90 [17]: 0.25 µg/mL (≈ 0.652 µM)
ED50 [10]: 1.3 mg/kg
MIC50 [18]: 0.06 µg/mL (≈ 0.156 µM)
MIC90 [18]: 0.25 µg/mL (≈ 0.652 µM)
MIC [4]: < 1 µg/mL
MIC50 [19]: 0.06 µg/mL (≈ 0.156 µM)
MIC90 [19]: 32 µg/mL (≈ 83.4 µM)
MIC90 [5]: > 64 µg/mL
degraded at 100 h, 1 µM [8]: 50%
MIC50 [20]: 8 µg/mL (≈ 20.9 µM)
MIC90 [20]: > 64 µg/mL
MIC50 [21]: 0.06 µg/mL (≈ 0.156 µM)
MIC90 [21]: 32 µg/mL (≈ 83.4 µM)
MIC50 [22]: 0.06 µg/mL (≈ 0.156 µM)
MIC90 [22]: 0.06 µg/mL (≈ 0.156 µM)
MIC50 [23]: 0.06 µg/mL (≈ 0.156 µM)
MIC90 [23]: > 64 µg/mL
MIC50 [24]: 0.06 µg/mL (≈ 0.156 µM)
MIC90 [24]: 0.06 µg/mL (≈ 0.156 µM)
